Experimental data taken from ChEMBL document CHEMBL1165950, “Design and synthesis of new potent anticancer pyrazoles with high FLT3 kinase inhibitory selectivity” (Bioorg Med Chem, 2010).

Tests used:
Format in all cases: functional
HL-60(TB) = assay: Cytotoxicity against human HL-60(TB) cells assessed as cell growth at 0.01 uM after 48 hrs by sulforhodamine B assay; settings: HL-60, 48 h, read-out: Activity
Outline: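 NCI 60-cell panel. Cells are grown in RPMI 1640 with 5% FBS and 2 mM L-glutamine, seeded at 5000–40,000 cells/well according to doubling time, and preincubated 24 h. Time-zero plates are TCA-fixed. Compound from DMSO stock is given at five 10-fold or 1/2-log concentrations for 48 h at 37 °C, 5% CO2. Suspension cells are fixed with 80% TCA (final 16%) and SRB-stained, with absorbance at 515 nm. Percent growth is derived from Tz, control and test readings.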

OVCAR-8 [1] = assay: Growth inhibition of human OVCAR8 cells after 48 hrs by sulforhodamine B assay; settings: OVCAR-8, 48 h; for CC50: read-out: LC50 (the source's name)
Outline: (§1)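 NCI 60-cell screen, five-dose mode. Cells grown in RPMI 1640 with 5% FBS and 2 mM L-glutamine and plated at 5000-40,000 cells/well according to doubling time. After 24 h preincubation, a Tz plate was TCA-fixed. Five concentrations (10-fold or 1/2 log dilutions) were applied for 48 h at 37 °C. SRB staining read at 515 nm. IC50 taken from [(Ti-Tz)/(C-Tz)]×100 = 50.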

ACHN = assay: Cytotoxicity against human ACHN cells assessed as cell growth at 0.001 uM after 48 hrs by sulforhodamine B assay; settings: read-out: Activity
Outline: (§2)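 NCI-60 five-dose screen. Cells were grown in RPMI 1640 with 5% FBS and 2 mM L-glutamine, plated at 5000–40,000 cells/well and preincubated for 24 h. Time-zero plates were TCA-fixed. DMSO-solubilized drug was added at five concentrations (10-fold or ½-log serial dilutions) for 48 h at 37 °C, 5% CO2. Cells were TCA-fixed, stained with 0.4% SRB and read at 515 nm. Percent growth used time-zero, control and test absorbances.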

OVCAR-5 = assay: Cytotoxicity against human OVCAR5 cells assessed as cell growth at 1 uM after 48 hrs by sulforhodamine B assay; settings: OVCAR-5, 48 h, read-out: Activity
MDA-MB-468 = assay: Cytotoxicity against human MDA-MB-468 cells assessed as cell growth at 100 nM after 48 hrs by sulforhodamine B assay; settings: MDA-MB-468, 48 h, read-out: Activity
SK-OV-3 = assay: Cytotoxicity against human SKOV3 cells assessed as cell growth at 10 uM; settings: read-out: Activity
Outline: (§3)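 NCI-60 screen: cells grown in RPMI 1640 with 5% FBS and 2 mM L-glutamine, plated at 5000–40,000 cells/well according to doubling time, and preincubated 24 h at 37 °C, 5% CO2. The single 10 µM dose (DMSO stock) was added, then incubated 48 h. Cells were TCA-fixed and stained with 0.4% SRB, read at 515 nm, and growth % calculated against time-zero and control plates.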

U-251 = assay: Growth inhibition of human U251 cells after 48 hrs by sulforhodamine B assay; settings: U-251, 48 h; for CC50: read-out: LC50 (the source's name); outline: as §1
NCI-H522 [2] = assay: Cytotoxicity against human NCI-H522 cells assessed as cell growth at 0.001 uM after 48 hrs by sulforhodamine B assay; settings: NCI-H522, 48 h, read-out: Activity
MOLT-4 = assay: Cytotoxicity against human MOLT4 cells assessed as cell growth at 100 nM after 48 hrs by sulforhodamine B assay; settings: MOLT-4, 48 h, read-out: Activity
HT-29 = assay: Cytotoxicity against human HT-29 cells assessed as cell growth at 0.001 uM after 48 hrs by sulforhodamine B assay; settings: HT-29, 48 h, read-out: Activity
OVCAR-8 [3] = assay: Cytotoxicity against human OVCAR8 cells assessed as cell growth at 1 uM after 48 hrs by sulforhodamine B assay; settings: OVCAR-8, 48 h, read-out: Activity
MDA-MB-435 = assay: Cytotoxicity against human MDA-MB-435 cells assessed as cell growth at 10 uM after 48 hrs by sulforhodamine B assay; settings: MDA-MB-435, 48 h, read-out: Activity
A549 [4] = assay: Cytotoxicity against human A549 cells assessed as cell growth at 10 uM after 48 hrs by sulforhodamine B assay; settings: A549, 48 h, read-out: Activity; outline: as §2
TK-10 = assay: Cytotoxicity against human TK10 cells assessed as cell growth at 1 uM after 48 hrs by sulforhodamine B assay; settings: TK-10, 48 h, read-out: Activity
SF-539 = assay: Cytotoxicity against human SF539 cells assessed as cell growth at 100 nM after 48 hrs by sulforhodamine B assay; settings: SF-539, 48 h, read-out: Activity
NCI-H522 [5] = assay: Cytotoxicity against human NCI-H522 cells assessed as cell growth at 1 uM after 48 hrs by sulforhodamine B assay; settings: NCI-H522, 48 h, read-out: Activity
HOP-92 = assay: Cytotoxicity against human HOP92 cells assessed as cell growth at 100 nM after 48 hrs by sulforhodamine B assay; settings: HOP-92, 48 h, read-out: Activity
KM12 = assay: Cytotoxicity against human KM12 cells assessed as cell growth at 0.001 uM after 48 hrs by sulforhodamine B assay; settings: KM12, 48 h, read-out: Activity
A498 = assay: Cytotoxicity against human A498 cells assessed as cell growth at 0.001 uM after 48 hrs by sulforhodamine B assay; settings: A498, 48 h, read-out: Activity; outline: as §2
HCC 2998 = assay: Cytotoxicity against human HCC2998 cells assessed as cell growth at 0.001 uM after 48 hrs by sulforhodamine B assay; settings: HCC 2998, 48 h, read-out: Activity
SR = assay: Cytotoxicity against human SR cells assessed as cell growth at 10 uM after 48 hrs by sulforhodamine B assay; settings: read-out: Activity
SN12C = assay: Cytotoxicity against human SN12C cells assessed as cell growth at 10 uM; settings: read-out: Activity; outline: as §3
HCT-15 = assay: Cytotoxicity against human HCT15 cells assessed as cell growth at 0.01 uM after 48 hrs by sulforhodamine B assay; settings: HCT-15, 48 h, read-out: Activity
EKVX = assay: Cytotoxicity against human EKVX cells assessed as cell growth at 0.001 uM after 48 hrs by sulforhodamine B assay; settings: read-out: Activity
SF-268 = assay: Cytotoxicity against human SF268 cells assessed as cell growth at 1 uM after 48 hrs by sulforhodamine B assay; settings: SF-268, 48 h, read-out: Activity
SK-MEL-2 = assay: Cytotoxicity against human SK-MEL-2 cells assessed as cell growth at 0.01 uM after 48 hrs by sulforhodamine B assay; settings: SK-MEL-2, 48 h, read-out: Activity
A549 [6] = assay: Cytotoxicity against human A549 cells assessed as cell growth at 0.01 uM after 48 hrs by sulforhodamine B assay; settings: A549, 48 h, read-out: Activity; outline: as §2
Malme-3M [7] = assay: Growth inhibition of human MALME-3M cells after 48 hrs by sulforhodamine B assay; settings: for CC50: read-out: LC50 (the source's name); outline: as §1
Malme-3M [8] = assay: Cytotoxicity against human MALME-3M cells assessed as cell growth at 100 nM after 48 hrs by sulforhodamine B assay; settings: read-out: Activity

| SMILES | growth at 0.01 µM (HL-60(TB)) [%] | GI50 (OVCAR-8 [1]) [µM] | TGI (OVCAR-8 [1]) [µM] | CC50 (OVCAR-8 [1]) [µM] | growth at 0.001 µM (ACHN) [%] | growth at 1 µM (OVCAR-5) [%] | growth at 0.1 µM (MDA-MB-468) [%] | growth at 10 µM (SK-OV-3) [%] | GI50 (U-251) [µM] | TGI (U-251) [µM] | CC50 (U-251) [µM] | growth at 0.001 µM (NCI-H522 [2]) [%] | growth at 0.1 µM (MOLT-4) [%] | growth at 0.001 µM (HT-29) [%] | growth at 1 µM (OVCAR-8 [3]) [%] | growth at 10 µM (MDA-MB-435) [%] | growth at 10 µM (A549 [4]) [%] | growth at 1 µM (TK-10) [%] | growth at 0.1 µM (SF-539) [%] | growth at 1 µM (NCI-H522 [5]) [%] | also measured |
| --- | --- | --- | --- | --- | --- | --- | --- | --- | --- | --- | --- | --- | --- | --- | --- | --- | --- | --- | --- | --- | --- |
| COc1cc(C)cc(-c2c(-c3ccnc(-c4ccc(N(C)C)cc4)c3)cnn2CC#N)c1 | 52 | 0.236 | > 100 | > 100 | 98 | 81 | -50 | -3.63 | 0.178 | > 100 | > 100 | 96 | 9 | 94 | 12 | -23 | 4 | 31 | -29 | -53 | growth at 0.1 µM (HOP-92): -3%; growth at 0.001 µM (KM12): 95%; growth at 0.001 µM (A498): 94%; growth at 0.001 µM (HCC 2998): 96%; growth at 10 µM (SR): -38%; growth at 10 µM (SN12C): 29.4%; growth at 0.01 µM (HCT-15): 12%; growth at 0.001 µM (EKVX): 97%; growth at 1 µM (SF-268): 24%; growth at 0.01 µM (SK-MEL-2): 66%; growth at 0.01 µM (A549 [6]): 59%; GI50 (Malme-3M [7]): 0.0598 µM; TGI (Malme-3M [7]): > 100 µM; CC50 (Malme-3M [7]): > 100 µM; growth at 0.1 µM (Malme-3M [8]): 49% |
| COc1cc(C)cc(-c2nn(CC#N)cc2-c2ccc(-c3cccc(C(C)=O)c3)nc2)c1 | 91 | 3.16 | 35.2 | > 100 | 93 | 21 | 9 | 10.1 | 3.17 | 13.5 | > 100 | 85 | 84 | 95 | 14 | -22 | -22 | 2 | 78 | -14 | growth at 0.1 µM (HOP-92): 89%; growth at 0.001 µM (KM12): 99%; growth at 0.001 µM (A498): 76%; growth at 0.001 µM (HCC 2998): 87%; growth at 10 µM (SR): 28%; growth at 10 µM (SN12C): 40.2%; growth at 0.01 µM (HCT-15): 100%; growth at 0.001 µM (EKVX): 99%; growth at 1 µM (SF-268): 23%; growth at 0.01 µM (SK-MEL-2): 89%; growth at 0.01 µM (A549 [6]): 87%; GI50 (Malme-3M [7]): 3.76 µM; TGI (Malme-3M [7]): 96.4 µM; CC50 (Malme-3M [7]): > 100 µM; growth at 0.1 µM (Malme-3M [8]): 66% |
| COc1cc(C)cc(-c2c(-c3ccnc(-c4ccc(C(C)=O)cc4)c3)cnn2CC#N)c1 | 99 | 2.86 | > 100 | > 100 | 100 | 60 | 68 | 97.8 | 2.89 | > 100 | > 100 | 86 | 81 | 110 | 8 | 16 | 30 | 43 | 92 | -14 | growth at 0.1 µM (HOP-92): 61%; growth at 0.001 µM (KM12): 100%; growth at 0.001 µM (A498): 74%; growth at 0.001 µM (HCC 2998): 95%; growth at 10 µM (SR): 28%; growth at 10 µM (SN12C): 66%; growth at 0.01 µM (HCT-15): 95%; growth at 0.001 µM (EKVX): 95%; growth at 1 µM (SF-268): 15%; growth at 0.01 µM (SK-MEL-2): 90%; growth at 0.01 µM (A549 [6]): 84%; GI50 (Malme-3M [7]): 5.82 µM; TGI (Malme-3M [7]): > 100 µM; CC50 (Malme-3M [7]): > 100 µM; growth at 0.1 µM (Malme-3M [8]): 97% |
| Cc1cc(O)cc(-c2nn(CC#N)cc2-c2ccnc(-c3ccc(N(C)C)cc3)c2)c1 | 97 | 4.2 | 69.4 | > 100 | 94 | 64 | 77 | 18 | 3.14 | 12.9 | 61.3 | 87 | 89 | 101 | 27 | -31 | -8 | 44 | 91 | -13 | growth at 0.1 µM (HOP-92): 73%; growth at 0.001 µM (KM12): 91%; growth at 0.001 µM (A498): 101%; growth at 0.001 µM (HCC 2998): 91%; growth at 10 µM (SR): 4%; growth at 10 µM (SN12C): 51.2%; growth at 0.01 µM (HCT-15): 92%; growth at 0.001 µM (EKVX): 96%; growth at 1 µM (SF-268): 17%; growth at 0.01 µM (SK-MEL-2): 108%; growth at 0.01 µM (A549 [6]): 91%; GI50 (Malme-3M [7]): 4.56 µM; TGI (Malme-3M [7]): 39.2 µM; CC50 (Malme-3M [7]): > 100 µM; growth at 0.1 µM (Malme-3M [8]): 94% |
| COc1cc(C)cc(-c2nn(CC#N)cc2-c2ccnc(-c3ccc(N(C)C)cc3)c2)c1 | 97 | 0.522 | 41.6 | > 100 | 95 | 31 | -18 | 2.56 | 0.415 | 5.86 | > 100 | 77 | 39 | 103 | 14 | -2 | -6 | 29 | -31 | -61 | growth at 0.1 µM (HOP-92): 35%; growth at 0.001 µM (KM12): 93%; growth at 0.001 µM (A498): 91%; growth at 0.001 µM (HCC 2998): 106%; growth at 10 µM (SR): 8%; growth at 10 µM (SN12C): 24.7%; growth at 0.01 µM (HCT-15): 92%; growth at 0.001 µM (EKVX): 91%; growth at 1 µM (SF-268): -2%; growth at 0.01 µM (SK-MEL-2): 116%; growth at 0.01 µM (A549 [6]): 97%; TGI (Malme-3M [7]): > 100 µM; CC50 (Malme-3M [7]): > 100 µM; growth at 0.1 µM (Malme-3M [8]): 46% |
